Test results: ChEMBL document CHEMBL1145520, “RAS-RAF-MEK-dependent oxidative cell death involving voltage-dependent anion channels” (Nature, 2007)
Activity calls are given as the source filed them. No cut-off for these calls is given here.

Tests used:
[1] = biological target: T1, Mitogen-activated protein kinase; ERK1/ERK2 (Homo sapiens) (UniProt P27361+P28482); assay: Effect on ERK1/2 phosphorylation in human BJ cells expressing TERT, LT, ST and RAS G12V mutant genes cells by Western blot; type: cell-based
T1 sequence (P27361 whole entry, looked up): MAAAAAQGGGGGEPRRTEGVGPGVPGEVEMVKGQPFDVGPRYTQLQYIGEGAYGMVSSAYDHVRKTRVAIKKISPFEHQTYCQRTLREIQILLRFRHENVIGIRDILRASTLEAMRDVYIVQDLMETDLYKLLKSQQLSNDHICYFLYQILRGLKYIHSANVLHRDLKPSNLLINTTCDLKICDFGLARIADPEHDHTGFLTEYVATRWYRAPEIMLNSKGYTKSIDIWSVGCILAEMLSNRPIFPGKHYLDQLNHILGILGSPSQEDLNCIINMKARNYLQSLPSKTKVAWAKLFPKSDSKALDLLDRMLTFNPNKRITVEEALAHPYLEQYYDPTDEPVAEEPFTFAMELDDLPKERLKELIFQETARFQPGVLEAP
T1 sequence (P28482 whole entry, looked up): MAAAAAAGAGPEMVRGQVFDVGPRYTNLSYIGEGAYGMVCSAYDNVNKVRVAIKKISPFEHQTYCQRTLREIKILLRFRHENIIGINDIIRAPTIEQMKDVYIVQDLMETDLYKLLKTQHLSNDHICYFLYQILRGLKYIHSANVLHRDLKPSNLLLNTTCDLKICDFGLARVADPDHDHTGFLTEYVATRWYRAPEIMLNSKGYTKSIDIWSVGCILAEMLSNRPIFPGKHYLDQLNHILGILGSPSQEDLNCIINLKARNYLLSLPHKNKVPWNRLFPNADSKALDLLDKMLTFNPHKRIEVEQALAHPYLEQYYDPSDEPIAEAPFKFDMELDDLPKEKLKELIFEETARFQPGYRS
Procedure, shortened: (§1)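 Washed cells were lysed in pH 7.4 HEPES buffer containing orthovanadate, NaF, pyrophosphate, β-glycerophosphate and protease inhibitors. Lysates were run on SDS-PAGE, transferred to PVDF and blocked 1 h at room temperature. Blots were probed with a multiplex phospho-signalling antibody cocktail and read by infrared fluorescence scanning.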

SK-ES1 = assay: Induction of cell death in human SK-ES-1 cells; type: functional, cell-based
HT-1080 [2] = assay: Induction of cell death in human HT1080 cells in presence of U0126 by trypan blue exclusion method; type: functional, cell-based
BJ [3] = assay: Induction of cell death in human BJ cells expressing TERT, LT, ST and RAS G12V mutant genes cells at 9 uM; type: functional, cell-based
[4] = Induction of cell death in human EWS502 cells; type: functional, cell-based
BJ [5] = assay: Prevention of induction of cell death in human BJ cells expressing TERT, LT, ST and RAS G12V mutant genes cells after 24 hrs in presence of butylated hydroxytoluene; type: functional, cell-based
Procedure, shortened: (§2)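 BJ-TERT/LT/ST/RASV12 cells treated 24 h with erastin across roughly 1–2.5 µM, together with DMSO or an antioxidant (α-tocopherol, BHT or β-carotene). Viability read afterwards.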

BJ [6] = assay: Induction of pro-caspase 3 cleavage in human BJ cells expressing TERT, LT, ST and RAS G12V mutant genes; type: functional, cell-based
Procedure, shortened: (§3)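 Cells either untreated, given staurosporine, or given erastin for 6–10 h, then lysed in HEPES pH 7.4 buffer with phosphatase and protease inhibitors. Lysates run on SDS-PAGE, blotted to PVDF, probed with antibodies detecting active caspase-3, with actin as loading control. Bands read on infrared imager.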

C-33-A = assay: Induction of cell death in human C33A cells; type: functional, cell-based
[7] = Induction of cell death in human SKUT cells; type: functional, cell-based
BJ [8] = assay: Effect on intracellular oxidative species in TERT expressing human BJ cells at 4.6 uM; type: functional, cell-based
Procedure, shortened: (§4)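 Cells seeded at 3 × 10^5 per 60 mm dish were grown overnight, then exposed to 4.6 erastin for 2–12 h; H2O2 for 5 min served as positive control. Cells were loaded with H2DCF-DA for 10 min, trypsinized, PBS-washed and stained with propidium iodide. Read-out was flow cytometry as percent of cells with DCF fluorescence in gate M1; n = 2.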

HT-1080 [9] = assay: Induction of cell death in human HT1080 cells in presence of MEK inhibitor by trypan blue exclusion method; type: functional, cell-based
[10] = Induction of cell death in human MES-SA cells; type: functional, cell-based
U2OS = assay: Induction of cell death in human U2OS cells; type: functional, cell-based
[11] = biological target: T1, Mitogen-activated protein kinase; ERK1/ERK2 (Homo sapiens); assay: Effect on ERK1/2 phosphorylation in human U937 cells by Western blot; type: cell-based; details: U-937; procedure, shortened: as §1
[12] = biological target: T1, Mitogen-activated protein kinase; ERK1/ERK2 (Homo sapiens); assay: Effect on ERK1/2 phosphorylation in human SKES1 cells by Western blot; type: cell-based; procedure, shortened: as §1
BJ [13] = assay: Increase in intracellular oxidative species in human BJ cells expressing TERT, LT, ST and RAS G12V mutant genes cells at 4.6 uM; type: functional, cell-based; procedure, shortened: as §4
SK-LMS-1 = assay: Induction of cell death in human SKLMS1 cells; type: functional, cell-based
HCT-116 = assay: Induction of cell death in human HCT116 cells; type: functional
SW872 = assay: Induction of cell death in human SW872 cells; type: functional
[14] = biological target: T1, Mitogen-activated protein kinase; ERK1/ERK2 (Homo sapiens); assay: Effect on ERK1/2 phosphorylation in human HL60 cells by Western blot; type: cell-based; details: HL-60; procedure, shortened: as §1
HT-1080 [15] = assay: Induction of cell death in human HT1080 cells in presence of PD-98059 by trypan blue exclusion method; type: functional, cell-based
Calu-1 = assay: Inhibition of human Calu1 cells expressing KRAS with activating mutations by trypan blue exclusion assay; type: functional, cell-based
Procedure, shortened: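 Calu-1 lung carcinoma cells (activating KRAS mutation) treated with erastin dilutions. Viability measured by Trypan blue exclusion with an automated cell viability analyser after trypsinization and resuspension in growth medium. IC50 derived from the dose series.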

BJ [16] = assay: Induction of cytochrome c release in cytosolic fraction of human BJ cells expressing TERT, LT, ST and RAS G12V mutant genes at 20 ug/ml; type: functional, cell-based
Procedure, shortened: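 BJ-TERT/LT/ST/RASV12 cells seeded 3 × 10^6 per dish, incubated overnight at 37 °C, 5% CO2, then exposed to erastin 20 µg/ml for 6–26 h. Fractionated on ice by needle lysis: nuclei spun out at 400g, mitochondria pelleted at 10,500g. Cytochrome c detected by western blot in cytosolic and mitochondrial fractions.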

[17] = biological target: T1, Mitogen-activated protein kinase; ERK1/ERK2 (Homo sapiens); assay: Effect on ERK1/2 phosphorylation in human SW872 cells by Western blot; type: cell-based; procedure, shortened: as §1
SJSA-1 = assay: Induction of cell death in human SJSA1 cells; type: functional, cell-based
HeLa [18] = assay: Induction of cell death in human HeLa cells; type: functional, cell-based
[19] = Induction of cell death in human MX2 cells; type: functional, cell-based
HT-1080 [20] = assay: Induction of cell death in human HT1080 cells in presence of MEK 1/2 inhibitor by trypan blue exclusion method; type: functional, cell-based
[21] = biological target: T1, Mitogen-activated protein kinase; ERK1/ERK2 (Homo sapiens); assay: Effect on ERK1/2 phosphorylation in human A673 cells by Western blot; type: cell-based; procedure, shortened: as §1
A673 [22] = assay: Induction of pro-caspase 3 cleavage in human A673 cells; type: functional, cell-based; procedure, shortened: as §3
[23] = biological target: T1, Mitogen-activated protein kinase; ERK1/ERK2 (Homo sapiens); assay: Effect on ERK1/2 phosphorylation in TERT expressing human BJ cells by Western blot; type: cell-based; procedure, shortened: as §1
[24] = Induction of cell death in human TC71 cells; type: functional, cell-based
BJ [25] = assay: Prevention of induction of cell death in human BJ cells expressing TERT, LT, ST and RAS G12V mutant genes cells after 24 hrs in presence of alpha-tocopherol; type: functional, cell-based; procedure, shortened: as §2
A673 [26] = assay: Induction of PARP1 cleavage in human A673 cells; type: functional, cell-based
Procedure, shortened: (§5)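 Cells were left untreated or given staurosporine or erastin for 6 or 8 h. Lysates were analysed by western blot for full-length and cleaved PARP1, with actin as loading control.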

HeLa [27] = assay: Induction of PARP1 cleavage in human HeLa cells; type: functional, cell-based; procedure, shortened: as §5
[28] = biological target: T1, Mitogen-activated protein kinase; ERK1/ERK2 (Homo sapiens); assay: Effect on ERK1/2 phosphorylation in human TC32 cells by Western blot; type: cell-based; procedure, shortened: as §1
HOS = assay: Induction of cell death in human HOS cells; type: functional, cell-based
HT-1080 [29] = assay: Induction of cell death in human HT1080 cells in presence of MEK inhibitor 2 by trypan blue exclusion method; type: functional, cell-based
HL-60 = assay: Induction of cell death in human HL60 cells; type: functional
[30] = Induction of cell death in human Hs925.T cells; type: functional, cell-based
BJ [31] = assay: Induction of cell death in human BJ cells expressing TERT, LT, ST and RAS G12V mutant genes cells in presence of MEK inhibitor 2 by trypan blue exclusion method; type: functional, cell-based

CCOc1ccccc1-n1c(C(C)N2CCN(C(=O)COc3ccc(Cl)cc3)CC2)nc2ccccc2c1=O (centres undefined) [ERASTIN]
Activity [1]: 0.92 a.u. | Activity (SK-ES1): 96% | EC50 (SK-ES1; Homo sapiens, SK-ES1): 7 µM | IC50 (HT-1080 [2]): 3.4 µM | Activity (BJ [3]): Active | Activity [4]: 42% | EC50 ([4]; Homo sapiens, EWS502): 10 µM | Activity (BJ [5]): Active | Activity (BJ [6]): inactive | Activity (C-33-A): 21% | EC50 (C-33-A; Homo sapiens, C-33-A): 0.6 µM | Activity [7]: 73% | EC50 ([7]; Homo sapiens, SKUT): 4 µM | Activity (BJ [8]): inactive | IC50 (HT-1080 [9]): 2.5 µM | Activity [10]: 100% | EC50 ([10]; Homo sapiens, MES-SA): 3 µM | Activity (U2OS): 96% | EC50 (U2OS; Homo sapiens, U2OS): 6 µM | Activity [11]: 0.27 a.u. | Activity [12]: 0.25 a.u. | Activity (BJ [13]): Active | Activity (SK-LMS-1): 100% | EC50 (SK-LMS-1; Homo sapiens, SK-LMS-1): 6 µM | Activity (HCT-116): 0% | Activity (SW872): 0% | Activity [14]: 0.1 a.u. | IC50 (HT-1080 [15]): 1 µM | IC50 (Calu-1): 4 µM | Activity (BJ [16]): inactive | Activity [17]: 0.12 a.u. | Activity (SJSA-1): 100% | EC50 (SJSA-1; Homo sapiens, SJSA-1): 12 µM | Activity (HeLa [18]): 94% | EC50 (HeLa [18]; Homo sapiens, HeLa): 0.6 µM | Activity [19]: 71% | EC50 ([19]; Homo sapiens, MX2): 18 µM | IC50 (HT-1080 [20]): 6 µM | Activity [21]: 0.66 a.u. | Activity (A673 [22]): inactive | Activity [23]: 0.09 a.u. | Activity [24]: 92% | EC50 ([24]; Homo sapiens, TC-71): 10 µM | Activity (BJ [25]): Active | Activity (A673 [26]): inactive | Activity (HeLa [27]): inactive | Activity [28]: 0.12 a.u. | Activity (HOS): 100% | EC50 (HOS; Homo sapiens, HOS): 17 µM | IC50 (HT-1080 [29]): 1.3 µM | Activity (HL-60): 0% | Activity [30]: 83% | EC50 ([30]; Homo sapiens): 17 µM | IC50 (BJ [31]): 0.9 µM
